Measured values taken from publication PMC4346016 (Drug Design, Development and Therapy, 2015).
Read-outs that look alike come from different tables or passages of the source. Values belong to the compound of their own block, whether it stands above or below them.

Legend:
[1] = cited from earlier work
[2] = type: in vivo, human; conditions: for half-life: t1/2β; for half-life / CL/F: mean ± SD; for half-life / Tmax / CL/F: n=22; for Tmax: median (min, max); for pharmacokinetic interaction with dapoxetine: single oral doses; for AUClast geometric mean ratio (90% CI): udenafil with dapoxetine combined therapy/udenafil monotherapy
How it was run: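 Crossover in healthy fasted men: single oral udenafil 200 mg alone or with dapoxetine 60 mg, with 240 mL water and a 1-week washout. Blood was taken 0.25–48 h postdose into EDTA and spun at 1,800 g, 4°C. Udenafil (5.0–2,000.0 ng/mL) and DA-8164 (0.25–100.00 ng/mL) were measured by UPLC-MS/MS. Non-compartmental AUC and CL/F were derived. Geometric mean ratios with 90% CI came from log-transformed mixed-model ANOVA.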

[3] = Tolerability / adverse drug reactions in healthy male subjects; type: in vivo, human; conditions: for Abdominal discomfort: number of events / Abdominal discomfort: number of subjects / Adverse drug reactions, total: number of events / Decreased appetite: number of events / Decreased appetite: number of subjects / Diarrhea: number of events / Diarrhea: number of subjects / Dizziness: number of events / Dizziness: number of subjects / Headache: number of events / Headache: number of subjects / Insomnia: number of events / Insomnia: number of subjects / Nausea: number of events / Nausea: number of subjects / Ocular hyperemia: number of events / Ocular hyperemia: number of subjects / Somnolence: number of events / Somnolence: number of subjects / Suicidal ideation: number of events / Suicidal ideation: number of subjects / Vomiting: number of events / Vomiting: number of subjects / hyperhidrosis: number of events / hyperhidrosis: number of subjects / Adverse drug reactions, total: number of subjects: n=23 per treatment; for Adverse drug reactions, total: number of subjects / tolerability: udenafil 200 mg, dapoxetine 60 mg; for tolerability: alone or concomitantly, single oral doses
How it was run: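 Safety was monitored through each 48 h period and at follow-up 5–9 days after the last dose. Assessments were vital signs, 12-lead ECGs, hematology, blood chemistry, urinalysis, physical examinations and adverse-event monitoring. Each event was recorded with its symptoms/signs, duration, intensity, relation to study drug, action taken, outcome and seriousness. Counts are given as subjects and as events.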

[4] = type: in vivo, human; conditions: two-compartment model, WinNonlin
[5] = cited from earlier work; remark: listed apart in the source
[6] = rats; cited from earlier work
[7] = cited from earlier work; remark: listed apart in the source
[8] = type: in vivo, human; conditions: for AUClast geometric mean ratio (90% CI): dapoxetine with udenafil combined therapy/dapoxetine monotherapy; for half-life: t1/2β
How it was run: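 Six-sequence, three-period crossover in healthy men aged 20–45, fasted, with a 7-day washout. Single oral doses of dapoxetine 60 mg alone or with udenafil 200 mg. EDTA plasma was sampled from predose to 48 h. Parent and desmethyl metabolite were measured by UPLC-MS/MS with deuterated internal standards. Non-compartmental analysis: AUClast by trapezoidal rule, AUC0~∞ = AUClast + Clast/λz, CL/F = dose/AUC0~∞. Ratios from log-transformed mixed-model ANOVA with 90% CI.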

[9] = cited from earlier work; remark: listed apart in the source
[10] = integrated analysis of five trials, 6,081 patients; cited from earlier work
[11] = cited from earlier work; remark: listed apart in the source
[12] = combined therapy/udenafil monotherapy
[13] = male, human, plasma, oral, 200 mg
[14] = male, human, plasma, oral, 200 mg, udenafil 200 mg alone
[15] = male, human, plasma, oral, udenafil 200 mg + dapoxetine 60 mg
[16] = udenafil 200 mg + dapoxetine 60 mg
[17] = combined therapy/dapoxetine monotherapy
[18] = male, human, plasma, oral, 60 mg

SMILES: CN1CC(=O)N2[C@H](c3ccc4c(c3)OCO4)c3[nH]c4ccccc4c3C[C@@H]2C1=O [tadalafil]
- pharmacokinetic interaction with dapoxetine [1]: no clinically significant pharmacokinetic interactions

- AUC0~∞ geometric mean ratio (90% CI) [2, 12]: 0.923 (0.867–0.983)
- CL/F geometric mean ratio (90% CI) [2, 12]: 1.084 (1.017–1.154)
- Cmax geometric mean ratio (90% CI) [2, 12]: 0.864 (0.789–0.947)
- t1/2β geometric mean ratio (90% CI) [2, 12]: 0.984 (0.948–1.022)
- Cmax geometric mean ratio (90% CI) ([2]; combined therapy/udenafil monotherapy, listed as udenafil): 0.864
- AUC(0-inf) [2, 13]: 4930 ng·h/mL
- Cmax [2, 13]: 693 ± 206 ng/mL
- half-life [2, 14]: 11 ± 1.64 h
- Tmax [2, 14]: 1 h
- half-life [2, 15]: 10.8 ± 1.27 h
- Tmax [2, 15]: 2 h
- AUC(0-t) ([2]; male, human, plasma, po, 200 mg): 4730 ng·h/mL
- CL/F [2, 16]: 47.31 ± 14.07 L/h
- CL/F ([2]; udenafil 200 mg alone): 43.69 ± 12.21 L/h
- AUClast geometric mean ratio (90% CI) [2]: 0.923 (0.863–0.987)
- AUClast geometric mean ratio (90% CI) ([2]; listed as udenafil): 0.923
- absorption rate constant (ka) ([4]; combined therapy with dapoxetine): 0.50 ± 0.17 h⁻¹
- absorption rate constant (ka) ([4]; monotherapy): 0.84 ± 0.29 h⁻¹
SMILES: CCCOc1ccc(S(=O)(=O)NCCC2CCCN2C)cc1-c1nc2c(CCC)nn(C)c2c(=O)[nH]1 (centres unmarked) [Udenafil]
- pharmacokinetic interaction with dapoxetine [2, 16]: no clinically significant pharmacokinetic interactions
- pharmacokinetic interaction with dapoxetine ([2]; udenafil 200 mg + dapoxetine 60 mg, listed as udenafil): no significant pharmacokinetic interactions
- Abdominal discomfort: number of events [3]: 0 (0)
- Abdominal discomfort: number of subjects [3]: 0 (0)
- Adverse drug reactions, total: number of events [3]: 4
- Decreased appetite: number of events [3]: 1 (1)
- Decreased appetite: number of subjects [3]: 1 (1)
- Diarrhea: number of events [3]: 0 (0)
- Diarrhea: number of subjects [3]: 0 (0)
- Dizziness: number of events [3]: 1 (1)
- Dizziness: number of subjects [3]: 1 (1)
- Headache: number of events [3]: 0 (0)
- Headache: number of subjects [3]: 0 (0)
- Insomnia: number of events [3]: 1 (1)
- Insomnia: number of subjects [3]: 1 (1)
- Nausea: number of events [3]: 0 (0)
- Nausea: number of subjects [3]: 0 (0)
- Ocular hyperemia: number of events [3]: 1 (1)
- Ocular hyperemia: number of subjects [3]: 1 (1)
- Somnolence: number of events [3]: 0 (0)
- Somnolence: number of subjects [3]: 0 (0)
- Suicidal ideation: number of events [3]: 0 (0)
- Suicidal ideation: number of subjects [3]: 0 (0)
- Vomiting: number of events [3]: 0 (0)
- Vomiting: number of subjects [3]: 0 (0)
- hyperhidrosis: number of events [3]: 0 (0)
- hyperhidrosis: number of subjects [3]: 0 (0)
- Adverse drug reactions, total: number of subjects [3]: 3
- tolerability [3]: well tolerated
- terminal half-life (t1/2β) ([5]; oral): 7.3 to 12.1 h
- time to reach peak concentration (tmax) ([5]; oral): 0.8 to 1.3 h
- ka ([5]; previously reported): 0.70 ± 0.26 h⁻¹
- absolute oral bioavailability [6]: 38.0%–55.6
- increase of mean AUClast on co-administration of ketoconazole [7]: 3.2 fold
- increase of mean Cmax on co-administration of ketoconazole [7]: 1.9 fold
- metabolic AUC ratio ([7]; udenafil administered alone): 1.71
- metabolic AUC ratio ([7]; udenafil in combination with ketoconazole): 0.19

- AUC0~∞ geometric mean ratio (90% CI) [8, 17]: 1.117 (1.048–1.191)
- CL/F geometric mean ratio (90% CI) [8, 17]: 0.895 (0.840–0.954)
- Cmax geometric mean ratio (90% CI) [8, 17]: 0.837 (0.758–0.925)
- t1/2β geometric mean ratio (90% CI) [8, 17]: 0.947 (0.873–1.028)
- Cmax geometric mean ratio (90% CI) ([8]; combined therapy/dapoxetine monotherapy, listed as dapoxetine): 0.837
- CL/F ([8]; dapoxetine 60 mg + udenafil 200 mg, mean ± SD, n=20): 26.59 ± 9.22 L/h
- CL/F ([8]; dapoxetine 60 mg alone, mean ± SD, n=20): 30.41 ± 11.99 L/h
- Tmax ([8]; dapoxetine 60 mg alone, median (min, max), n=20): 1.00 (0.50, 2.00) h
- AUClast geometric mean ratio (90% CI) [8]: 1.125 (1.044–1.213)
- AUClast geometric mean ratio (90% CI) ([8]; listed as dapoxetine): 1.125
- AUC(0-inf) [8, 18]: 2360 ng·h/mL
- Cmax [8, 18]: 437 ± 143 ng/mL
- Tmax [8, 18]: 1 h
- half-life ([8]; male, human, plasma, oral, 60 mg, dapoxetine 60 mg alone, mean ± SD, n=20): 16.2 ± 6.72 h
- half-life ([8]; male, human, plasma, oral, span over dapoxetine alone and with udenafil): 15.3 to 16.2 h
- AUC(0-t) ([8]; male, human, plasma, po, 60 mg): 2100 ng·h/mL
SMILES: CN(C)[C@@H](CCOc1cccc2ccccc12)c1ccccc1 [Dapoxetine]
- Abdominal discomfort: number of events [3]: 1 (1)
- Abdominal discomfort: number of subjects [3]: 1 (1)
- Adverse drug reactions, total: number of events [3]: 24
- Decreased appetite: number of events [3]: 0 (0)
- Decreased appetite: number of subjects [3]: 0 (0)
- Diarrhea: number of events [3]: 2 (2)
- Diarrhea: number of subjects [3]: 2 (2)
- Dizziness: number of events [3]: 5 (5)
- Dizziness: number of subjects [3]: 5 (5)
- Headache: number of events [3]: 2 (2)
- Headache: number of subjects [3]: 2 (2)
- Insomnia: number of events [3]: 0 (0)
- Insomnia: number of subjects [3]: 0 (0)
- Nausea: number of events [3]: 11 (11)
- Nausea: number of subjects [3]: 11 (11)
- Ocular hyperemia: number of events [3]: 0 (0)
- Ocular hyperemia: number of subjects [3]: 0 (0)
- Somnolence: number of events [3]: 1 (1)
- Somnolence: number of subjects [3]: 1 (1)
- Suicidal ideation: number of events [3]: 0 (0)
- Suicidal ideation: number of subjects [3]: 0 (0)
- Vomiting: number of events [3]: 2 (2)
- Vomiting: number of subjects [3]: 2 (2)
- hyperhidrosis: number of events [3]: 0 (0)
- hyperhidrosis: number of subjects [3]: 0 (0)
- Adverse drug reactions, total: number of subjects [3]: 12
- tolerability [3]: well tolerated
- initial half-life ([9]; biphasic elimination): approximately 1.4 hours
- plasma concentration as share of peak concentration ([9]; by 24 hours after drug administration): approximately 5%
- Tmax [9]: 1.0 to 1.3 h
- PE profile measures compared with placebo [10]: improved significantly
- increase in AUC of active moiety with ketoconazole [11]: 88%
- increase in Cmax of active moiety with ketoconazole [11]: 23%
- increase in parent drug AUC with ketoconazole [11]: 99%
- increase in parent drug Cmax with ketoconazole [11]: 35%
